# CHRM5 PAM = CHRM5 positive allosteric modulation; P08912; CHO-K1 hM5, Fluo-8 calcium, ACh EC20 PAM; 0% = ACh EC20, 100% = ACh EC100; activation, % at 3 µM; 360,000 tested, 0.3% active;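 active = activation above the run cutoff, the mean activation of all test compounds plus 3 SD, cut at about 18% in these data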
#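 Assay system: CHO-K1 hM5 cells / Incubation: Fluo-8 loading 80 min at 37 °C plus 30 min room temperature / Technique: Fluo-8 calcium dye fluorescence, kinetic read / Repeats: single replicate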
# CHRM4 agonist = agonists of human muscarinic M4 receptor (CHRM4); P08173; CHO-K1 hM4/Gqi5, Fluo-8 calcium fluorescence; vehicle 0%, full acetylcholine response 100%; activation, % at 3 µM; 360,000 tested, 0.14% active;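 active = activation above the run mean over all test wells plus 3 SD, cut at about 32% in these data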;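 also: peak over basal fluorescence ratio per well then scaled between controls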
# Target sequence (P08173 whole entry, looked up): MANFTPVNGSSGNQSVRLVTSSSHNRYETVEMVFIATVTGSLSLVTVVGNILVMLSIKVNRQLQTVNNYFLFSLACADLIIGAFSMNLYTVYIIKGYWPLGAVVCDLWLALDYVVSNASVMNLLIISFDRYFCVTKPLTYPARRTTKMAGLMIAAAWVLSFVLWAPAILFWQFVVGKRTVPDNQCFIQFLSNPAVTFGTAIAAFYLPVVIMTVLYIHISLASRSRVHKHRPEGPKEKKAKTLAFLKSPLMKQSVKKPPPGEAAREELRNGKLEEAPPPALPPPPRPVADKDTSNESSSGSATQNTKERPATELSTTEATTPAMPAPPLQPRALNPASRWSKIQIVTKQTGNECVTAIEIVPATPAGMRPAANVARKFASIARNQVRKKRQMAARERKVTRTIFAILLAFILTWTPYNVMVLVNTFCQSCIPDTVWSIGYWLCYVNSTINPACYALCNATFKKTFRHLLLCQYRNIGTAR
# CHRM5 agonist = agonists of human muscarinic M5 receptor (CHRM5) | P08912 | CHO-K1 hM5 cells, Fluo-8 calcium fluorescence; 0% DMSO wells, 100% maximal acetylcholine response | activation, % at 3 µM | 360,000 tested, 0.19% active | AID 624037;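 active = activation above the run's mean over test compounds plus 3 SD, cut at about 23% in these data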;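 also: signal is peak over basal fluorescence ratio across the kinetic read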
# M4 PAM = CHRM4 positive allosteric modulation | P08173 | CHO-K1 hM4/Gqi5, Fluo-8 calcium fluorescence, ACh EC20; 0% = ACh EC20, 100% = maximal ACh | activation, % at 3 µM | 360,000 tested, 0.4% active;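 active = activation above its plate's cutoff, the mean activation of sample wells plus 3 SD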
# CHRM5 antagonist = blocks acetylcholine activation of human M5 receptor | P08912 | CHO-hM5 cells, Fluo-8 calcium fluorescence, ACh EC80 | inhibition, % at 3 µM | 360,000 tested, 0.59% active;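 active = inhibition above a per-plate cutoff, the mean of that plate's test compounds plus 3 SD, cut at about 27% in these data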
# M4 antag = antagonists of human muscarinic M4 receptor (CHRM4) | 360,000 tested, 0.73% active | inhibition, % at 3 µM | CHO-hM4 cells, ACh EC80, Fluo-8 calcium fluorescence | P08173;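 active = inhibition above its plate's cutoff, the mean inhibition of sample wells plus 3 SD, cut at about 27% in these data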
# A number is an active result; n = inactive; ! = not confirmed by another sample. This is a sample that favours compounds with a hit; in the whole collection about 1.9% have one here.
SMILES,CHRM5 PAM,CHRM4 agonist,CHRM5 agonist,M4 PAM,CHRM5 antagonist,M4 antag
CCN(Cc1ccccc1)C(=O)C1CCN(S(=O)(=O)c2ccc3c(c2)OCCO3)CC1,n,n,37,n,n,n
CCOc1ccc(OCC)c(NC(=O)CN2CCN(c3ccc(C)cc3C)CC2)c1,n,n,n,20,n,n
CC(=O)Nc1ccc(/C=N/N2CCCCC2)cc1,20,n,n,n,n,n
COc1ccc(CC(=O)OCC(=O)Nc2ncc(Cl)cc2Cl)cc1OC,n,n,n,n,n,26.6
CCN(CC)C(=O)N1c2ccccc2C=Cc2ccccc21,n,n,n,n,n,n
Cc1ccc(F)c(S(=O)(=O)NC(=O)C2(C)CCN2C(=O)Cc2ccccc2)c1 (stereo not given),n,n,n,n,n,n
COc1cc2c3c(cccc3c1)C(=O)N(CCN1CCCC1)C2=O,n,n,n,n,n,n
O=C1NC(=S)N/C1=C\c1ccc(Oc2ccc(C(F)(F)F)cc2[N+](=O)[O-])c(Cl)c1,19,n,n,n,n,n
CC(C)N1CCN(c2ccncc2S(=O)(=O)N2CCCCC2)CC1,n,n,n,n,65,n
CCc1nc2ccc(C(=O)NCc3ccccc3OC)cn2c1N(C)Cc1ccc(N(C)C)cc1,n,n,n,n,n,n
COc1cc(N(Cc2ccccc2)Cc2ccccc2)c2ncn(C(C)C)c2c1,n,n,n,n,n,n
Cc1ccc(S(=O)(=O)N2CCC(C(=O)NCCCN3CCCC3=O)CC2)cc1C,n,n,n,22,n,n
O=C(C1=C(O)C(=O)N(c2nccs2)C1c1ccccc1)c1cc2ccccc2o1 (stereo not given),n,n,65.1,n,n,n
COc1ccc(NC(=O)N(C)C[C@@H]2OCc3cnnn3CCCC(=O)N([C@H](C)CO)C[C@@H]2C)cc1,n,n,n,n,n,n
CC1(C(=O)Nc2cccc(NS(C)(=O)=O)c2)Cc2c(-c3ccc(C(N)=O)cc3)ccnc2O1 (stereo not given),n,n,n,n,n,n
COc1ccc(CN(CC(=O)NCc2ccc3c(c2)OCO3)C(=O)c2csnn2)cc1,n,n,n,n,n,n
NC(=O)C[N+]1(CC#CC(O)(c2ccccc2)c2ccccc2)CCCC1,n,n,n,n,34,33
COc1cccc(-c2ccc(CN3C(C(C)C)C(=O)N(Cc4cn(CCC5OCCO5)nn4)CCS3(=O)=O)cc2)c1OC (stereo not given),n,n,n,n,n,n
CCOC(=O)C1CCCN(C(=S)Nc2ccc(Nc3ccccc3)cc2)C1 (stereo not given),n,n,32,n,n,n
COc1ccc(NC(=O)Cc2ccccc2)cn1,n,n,n,n,n,n
c1ccc(C(c2ccccc2)c2noc(CN3CCN(CC4CC4)CC3)n2)cc1,n,n,n,n,n,30.8
c1ccc(N2OCC3Cn4c(nc5ccccc54)C32)cc1 (stereo not given),n,n,n,24.4,n,n
O=C(c1cc(C2CC2)nn1-c1ccccc1)N1CCN(S(=O)(=O)c2ccccc2F)CC1,n,n,n,n,n,n
CN(c1ccc([N+](=O)[O-])cc1)c1cc2c(c3c1ccn3C)C1CCC2C1 (stereo not given),n,n,n,n,n,n
CCC1CCCCN1C(=S)NC(=O)c1cccs1 (stereo not given),n,n,n,n,n,n
SMILES,CHRM5 PAM,CHRM4 agonist,CHRM5 agonist,M4 PAM,CHRM5 antagonist,M4 antag
O=C(O)C1C(c2ccccc2)C(C(=O)Oc2ccccc2)C1c1ccccc1 (stereo not given),n,n,n,n,n,n
COc1cc(/C=C/C(=O)O)ccc1O,n,n,n,n,n,n
Cn1c(=O)c2c(nc(SCCN3CCCCC3)n2Cc2ccccc2)n(C)c1=O,n,n,n,n,n,28
O=C(COc1ccc2ccccc2c1Br)Nc1ccncc1,n,n,n,n,28.7,n
CC(C)CN(CC(C)C)c1nc(N)c(C#N)c(CC#N)c1C#N,n,n,n,27.5,n,n
O=C(c1ccc(N2CCCC2=O)cc1)N1CCN(c2ccccc2)CC1,45.3,n,n,n,n,n
CCC1CCCCN1S(=O)(=O)c1ccc([N+](=O)[O-])cc1 (stereo not given),n,n,n,n,n,28
Cc1c(N=Cc2c(O)n(C3CCCCC3)c(=O)[nH]c2=O)c(=O)n(-c2ccccc2)n1C,20,n,n,n,n,n
Cc1ccc2c(=O)n3c(nc2c1)C(Cc1ccccc1)NC(=O)c1cc2ccccc2cc1-3 (stereo not given),n,n,n,n,n,n
COc1ccccc1Cn1c(C)c(C(=O)NCc2ccc(C#N)cc2)sc1=O,n,37,28,n,n,n
CCCC(C)c1nnc(NC(=O)C2CCCO2)s1 (stereo not given),n,n,n,n,n,30
CCOc1ccc(Br)cc1/C(C)=N\NC1=NCCN1,n,n,n,n,32,n
CCOC(=O)c1c(C)[nH]c(C(=O)CN2C(=O)C(=O)N(CC(C)C)C2=O)c1C,n,n,n,n,n,n
CC[C@@H](C(=O)[C@@H](C)[C@@H](O)[C@H](C)CCc1ccc(C)c(O)c1C(=O)O)[C@H]1O[C@](CC)([C@H]2CC[C@](O)(CC)[C@H](C)O2)C[C@@H]1C,n,72,27,n,n,n
COCCCNC(=O)C1c2ccccc2Oc2ccccc21,n,n,n,n,n,n
CNc1cc(-c2cnn(CC(C)C)c2)ncn1,n,n,n,n,n,n
Cc1cc(C(=O)N/N=C/c2c(C)[nH]n(-c3ccccc3)c2=O)n[nH]1,19,n,n,n,n,n
Cc1nc(-c2nnc(-c3ccccc3)o2)c(C(F)(F)F)o1,n,n,n,n,n,29.3
O=S(=O)(c1cccnc1)N1CCCC(Nc2ccc(F)c(F)c2)C1 (stereo not given),n,n,n,n,n,n
N#CNC(=Nc1ccccc1)SCc1ccc(C(=O)O)cc1,n,n,n,n,n,n
Cc1ccc(C2N3CC4([N+](=O)[O-])CN2CC([N+](=O)[O-])(C3)C4(C)C)cc1 (stereo not given),n,n,n,n,n,n
CCCCCc1c(-c2ccc(OC)cc2)ncn1CCc1ccccc1OC,n,n,n,n,n,34
COCC1CCCN(Cc2nc(C(c3ccccc3)c3ccccc3)no2)C1 (stereo not given),n,n,n,n,n,n
Cc1ccc(OCc2nc3ccccc3n2C(C(=O)NC(C)(C)C)c2ccncc2)cc1 (stereo not given),n,n,n,n,n,n
CCN(CC)CCN(Cc1cc2cccc(C)c2[nH]c1=O)C(=S)Nc1ccccc1,n,n,63,n,58,n
